Here are results for seven compounds from PMC10560980 (International Journal for Parasitology: Drugs and Drug …, 2023).

The subject of data set [1] is Trypanosoma cruzi Tulahuen strain intracellular amastigotes. Kind of data set: T. cruzi intracellular amastigote imaging assay in 3T3 cells. In kind it is cell-based. The note with it: for IC50: Trypanosoma cruzi, TULAHUEN, NIH3T3, read-out: IC50 (M; mean ± SD) T. cruzi. The method, boiled down:
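T. cruzi Tulahuen was maintained in 3T3 fibroblasts in phenol red-free RPMI with 10% FBS and passaged with freshly egressed trypomastigotes. Intracellular amastigotes were scored by high-content imaging, with final concentrations up to 73.2 µM. Each compound was run as single point over three experimental replicates. Controls were 30 µM puromycin (host cells) and 12 µM nifurtimox (amastigotes). IC50 came from 4-parameter variable-slope nonlinear regression.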

For data set [2], the system named is Plasmodium falciparum 3D7 asexual erythrocytic parasites. Kind of data set: 48 h [3H]-hypoxanthine incorporation assay. The following applies: for IC50: Plasmodium falciparum, 3D7, 48 h, read-out: IC50 (M; mean ± SD) P. falciparum; for average % inhibition at highest concentration tested, P. falciparum: at 5.0 × 10^−5 M (50 μM), 50 µM. In kind it is cell-based. The method, boiled down: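 Compound exposure and [3H]-hypoxanthine uptake ran 48 h. Controls were uninfected RBC background, untreated, DMSO vehicle and chloroquine. % inhibition was taken versus matched vehicle minus background. At least two independent assays were run in triplicate. Where no IC50 could be fitted, % inhibition at the highest concentration was reported.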

Data set [3] deals with Neonatal Foreskin Fibroblasts (NFF). Briefly: Mammalian cell susceptibility assay. In kind it is cell-based, human. The following applies: for IC50: read-out: IC50 (M; mean ± SD) NFF; for Selectivity: NFF IC50 / Giardia IC50.
The subject of data set [4] is assemblage B G. duodenalis BRIS/91/HEPU/1279 trophozoites. Briefly: G. duodenalis compound susceptibility assay. The class given is cell-based. The note with it: Giardia duodenalis.
In data set [5] the test system is BRIS/91/HEPU/1279 trophozoites. Briefly: Minimum lethal concentration. The note with it: 48 h exposure, then four days in culture. In kind it is cell-based, Giardia duodenalis. The procedure, abridged: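 Assemblage B BRIS/91/HEPU/1279 trophozoites in modified TYI-S-33 were exposed to compound for 48 h. They were then returned to drug-free culture for four more days and imaged by brightfield at 10x to judge regrowth. Albendazole ran alongside. Experiments were done at least three times in duplicate.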

The subject of a further data set is Giardia. The note with it: in humans; ref Nabarro et al., 2015; cited from earlier work.
The next data set has as its system G. duodenalis BAH2c2. Kind of data set: In vivo efficacy in mouse model of giardiasis. Further details: species or system outbred Swiss mice. The procedure, abridged:
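Seven-day-old outbred Swiss pups (groups of ten) were orally gavaged with 10^5 BAH2c2 trophozoites in 0.9% saline. Faecal cysts were tracked daily by centrifugal flotation and immunofluorescence counting. About 1 week post-infection, mice received oral gavage once daily for three days: vehicle, test compound, or metronidazole 100 mg/kg. The next day, small-intestine trophozoites were counted manually and large-intestine cysts per gram. Efficacy followed WAAVP guidelines; groups were compared by t-test.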

Another data set deals with faecal microbiome. Briefly: Microbiome assessment. The class given is in vivo, outbred Swiss mice. The method, boiled down: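 Three groups of 12 outbred Swiss mice received vehicle control, metronidazole 100 mg/kg or test compound 7.4 mg/kg daily on days 1, 2 and 3. Faecal samples were collected from individual animals on days 0–5 and stored at room temperature in 80% ethanol. About 0.2 g of each sample was homogenised with glass beads in lysis buffer for 16S rRNA profiling.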

In data set [6] the test system is Escherichia coli (ATCC 25922). Kind of data set: Antibacterial microbroth dilution. The class given is cell-based. The following applies: 20 h exposure, LB broth. The procedure, abridged:
(§1)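 Broth microdilution per CLSI in LB broth. A 20 mM test-compound solution was diluted in LB broth. Organisms were exposed to compound for 20 h, then growth inhibition was scored to define the MIC. Ampicillin was the positive control.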

The test system of data set [7] is Staphylococcus aureus (ATCC 29213). Kind of data set: Antibacterial microbroth dilution. The note with it: 20 h exposure, LB broth. The class given is cell-based. The procedure, abridged:
as §1

The subject of data set [8] is Enterococci faecalis (ATCC 29212). Briefly: Antibacterial microbroth dilution. The class given is cell-based. The note with it: 20 h exposure, LB broth. The method, boiled down: as §1
In data set [9] the test system is L. donovani DD8 amastigotes. Briefly: L. donovani intracellular amastigote imaging assay in THP-1 cells. The following applies: Leishmania donovani, THP-1, 96 h, read-out: IC50 (M; mean ± SD) L. donovani. The class given is cell-based. The method, boiled down:
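L. donovani DD8 promastigotes were kept in modified M199 Hanks medium, pH 6.8, with 10% heat-inactivated FBS at 27 °C. PMA-differentiated THP-1 cells were infected with metacyclic promastigotes (1:5 host:parasite), then exposed 96 h to 80–0.004 µM final. Cells were fixed in 4% paraformaldehyde, stained with SYBR green/CellMask Deep Red and imaged at 20x; an infected cell held >3 parasites. Controls were 2 µM amphotericin B and 0.4% DMSO. Assays ran twice in triplicate; IC50 came from 4-parameter regression.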

A further data set can be described thus: Aqueous solubility. In kind it is physicochemical.
Data set [10] can be described thus: Storage stability of solid. The note with it: crystalline solid; ambient conditions; several months. In kind it is physicochemical.
Data set [11] deals with G. duodenalis BRIS/87/HEPU/713 assemblage A. Kind of data set: G. duodenalis compound susceptibility assay. In kind it is cell-based. The note with it: Giardia duodenalis, 48 h, read-out: IC50 (nM; mean ± SD) AA.
Data set [12] concerns Human Embryonic Kidney (HEK-293) cells. Kind of data set: Mammalian cell susceptibility assay, HEK-293. The note with it: HEK293, read-out: growth inhibition, HEK293. In kind it is cell-based.
Data set [13] has as its system MTZ resistant assemblage B BRIS/91/HEPU/1279m1 parasites. Kind of data set: G. duodenalis compound susceptibility assay. The following applies: Giardia duodenalis, 48 h, read-out: IC50 (nM; mean ± SD) AB-MTZ. In kind it is cell-based. The method, boiled down: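 The metronidazole-resistant assemblage B line was kept in modified TYI-S-33 with 10% heat-inactivated FBS and penicillin/streptomycin under 15 µM metronidazole, withdrawn two days before testing. Trophozoites had 48 h dose-response exposure and were scored by automated microscopy, at least three times in triplicate. Inhibition was taken versus DMSO vehicle minus media background. IC50 came from 4-parameter variable-slope nonlinear regression.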

The mark [14] stands for this setting: 48 h, read-out: IC50 (M; mean ± SD) Giardia (48h), Compounds Australia samples, assemblage B BRIS/91/HEPU/1279 trophozoites, 48 h, > = highest concentration tested.
Setting [15] is: read-out: IC50 (M; mean ± SD) Giardia AB, purchased (ChemDiv) or synthesized batches, assemblage B BRIS/91/HEPU/1279.
The mark [16] stands for this setting: 100 mg/kg for three days, positive control, first experiment.
Where [17] appears, read: 0.74 mg/kg for three days, oral gavage, PBS vehicle.
The mark [18] stands for this setting: 7.4 mg/kg daily for three days, 50%PBS/DMSO vehicle, P > 0.05.

Each structure is given as a SMILES string. Entries after “also recorded” stand apart in the source; their conditions may differ. Like-named read-outs stand apart in the source and are kept apart here.

As for `CC1CS(=O)(=O)CCN1/N=C/c1ccc([N+](=O)[O-])o1` (stereo not shown) [NFX, nifurtimox, reference compound], in data set [1], the IC50 is 0.98 µM.

Take `CCN(CC)CCCC(C)Nc1ccnc2cc(Cl)ccc12` (stereo not shown) [CQ, chloroquine, reference compound]: the IC50 in [2] is 0.014 µM; in data set [3] (Homo sapiens, Fibroblast), 31 µM.

For the compound `CCCSc1ccc2nc(NC(=O)OC)[nH]c2c1` [ABZ, Albendazole, reference compound], the IC50 in data set [4] (setting [14]) worked out at 57 nM; in [4] (setting [15]), 57 nM; in data set [3] (Homo sapiens, Fibroblast), 1.1 µM. In data set [3], the Selectivity amounted to 19.3. Also, in [5], the “minimum lethal concentration (MLC)” value turned out to be 0.15 µM.

As for `Cc1ncc([N+](=O)[O-])n1CCO` [MTZ, metronidazole, reference compound], in the data set on Giardia, the reported failure rates entry is recorded as “up to 40%”. Also, in the data set with G. duodenalis BAH2c2 (setting [16]), the “reduction of cyst burden vs vehicle” value was found to be 65.6% and the “reduction of trophozoite burden vs vehicle” value was determined as 98.1%. In the data set on faecal microbiome (100 mg/kg daily for three days), the “change in bacterial profile of faecal microbiome” value is “significant shift from the vehicle (DMSO/PBS) and compound 2 exposed mice from Day 1–3”.

On to `CC1(C)S[C@@H]2[C@H](NC(=O)[C@H](N)c3ccccc3)C(=O)N2[C@H]1C(=O)O` [AMP, ampicillin, reference compound], for which the “MIC (M) E. coli” value in data set [6] was below 3.7e-05 M. Further, the “MIC (M) S. aureus” value in data set [7] is below 3.7e-05 M. Also, the “MIC (M) E. faecalis” value in data set [8] is below 3.7e-05 M.

Turning to `C[C@@H]1[C@H](O)[C@@H](C)/C=C/C=C/C=C/C=C/C=C/C=C/C=C/[C@H](O[C@@H]2O[C@H](C)[C@@H](O)[C@H](N)[C@@H]2O)C[C@@H]2O[C@](O)(C[C@@H](O)C[C@@H](O)[C@H](O)CC[C@@H](O)C[C@@H](O)CC(=O)O[C@H]1C)C[C@H](O)[C@H]2C(=O)O` [AMB, Amphotericin B, reference compound], the IC50 in [9] came out at 0.087 µM.

With `Cc1cc2[nH]c(C(=O)Nc3ccccc3Cl)c(CN3CCOCC3)c2s1` [Compound 2, N-(2-chlorophenyl)-2-methyl-6-(morpholinomethyl)-4H-thieno [3,2-b]pyrrole-5-carboxamide], the IC50 in data set [4] (setting [14]) is 310 nM; in data set [4] (48 h, read-out: IC50 (nM; mean ± SD) AB, purchased/resynthesised batches, 48 h, BRIS/91/HEPU/1279 assemblage B), 8.6 to 12 nM; in data set [4] (setting [15]) it was 12 nM; in data set [1], above 73 µM; in data set [2], above 50 µM; in [3] (Homo sapiens, Fibroblast), above 10 µM. The IC50 in [11] is 10 nM; in data set [9] it was above 80 µM; in [13] it was 5.5 nM. The aqueous solubility entry in “Aqueous solubility” is “poor”. Also, in data set [1] (up to highest concentration tested), the “growth inhibition, T. cruzi” value is given as below 50%. Further, in data set [10], the stability to storage entry is “stable”. Besides, the “average % inhibition at highest concentration tested, P. falciparum” value in data set [2] was below 50%; in [2] (listed as 2b), 2.0%. The figures for the “reduction of cyst burden vs vehicle” value in the data set on G. duodenalis BAH2c2 (setting [17]) and in the data set on G. duodenalis BAH2c2 (setting [18]) were 98.8% and 80.1%, respectively. Moreover, the “reduction of trophozoite burden vs vehicle” value with G. duodenalis BAH2c2 (setting [17]) amounted to 73.5%; in the data set with G. duodenalis BAH2c2 (setting [18]), 54.2%. The inhibition at 100 µM was below 50% in [3] (Homo sapiens, Fibroblast, read-out: growth inhibition, NFF) and below 50% in data set [12]. The compound further showed a Selectivity in data set [3] above 32. For the same compound, the selectivity indices in data set [3] (follow up studies, NFF and HEK293 vs Giardia) is above 8333. The “minimum lethal concentration (MLC)” value in data set [5] was 0.062 µM. For the same compound, the “change in bacterial profile of faecal microbiome” value in the data set with faecal microbiome (7.4 mg/kg daily for three days) was “does not impact the normal gut microbiota; also recorded: did not detect any significant (P < 0.05) changes in the bacterial profile; also recorded: did not significantly impact the gut microbial diversity”. The “MIC (M) E. coli” value in data set [6] is above 0.0002 M. For the same compound, the “MIC (M) S. aureus” value in data set [7] was above 0.0002 M. For the same compound, the “MIC (M) E. faecalis” value in [8] was above 0.0002 M.
